Active and inactive are the calls of the source. The calls are words filed in the database; no cut-off is given here.
Experiments:
Rattus norvegicus [1] = assay: Postcoital antifertility activity in rat assessed as viable/resorbing fetuses at 1 ug, po qd for 11 days; format: functional, organism-based
Outline: (§1)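 Female rats, 4–5 per group, given 11 daily oral or subcutaneous doses starting at the first evidence of breeding. They were killed on day 12 and checked for viable or resorbing fetuses. Results are given as animals pregnant out of animals treated.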

Rattus norvegicus [2] = assay: Postcoital antifertility activity in rat assessed as viable/resorbing fetuses at 1 ug, sc qd for 11 days; format: functional, organism-based; outline: as §1
Mus musculus [3] = assay: Antiestrogenic activity in immature Cox mouse assessed as reduction of uterine wet weight at 300 ug, sc qd for 3 days in presence of 0.3 ug of estrone; format: functional
Outline: (§2)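 Immature mice, ten per group, given the agent daily for 3 days by subcutaneous injection or by mouth. The agent went with estrone given subcutaneously (0.3 µg total dose in the table). Subcutaneous doses were in 0.1 mL corn oil, and doses are stated as total dose. Uterine wet weight was taken on day 4 and compared with estrone alone. Reported as mean difference in mg (SE) and % inhibition.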

Mus musculus [4] = assay: Antiestrogenic activity in immature Cox mouse assessed as reduction of uterine wet weight at 100 ug, sc qd for 3 days in presence of 0.3 ug of estrone; format: functional; outline: as §2
Mus musculus [5] = assay: Antiestrogenic activity in immature Cox mouse assessed as reduction of uterine wet weight at 30 ug, sc qd for 3 days in presence of 0.3 ug of estrone; format: functional; outline: as §2
Mus musculus [6] = assay: Antiestrogenic activity in immature Cox mouse assessed as reduction of uterine wet weight at 10 ug, sc qd for 3 days in presence of 0.3 ug of estrone; format: functional; outline: as §2
Mus musculus [7] = assay: Antiestrogenic activity in immature Cox mouse assessed as reduction of uterine wet weight at 3 ug, sc qd for 3 days in presence of 0.3 ug of estrone; format: functional; outline: as §2
Mus musculus [8] = assay: Antiestrogenic activity in immature Cox mouse assessed as reduction of uterine wet weight at 1 ug, sc qd for 3 days in presence of 0.3 ug of estrone; format: functional; outline: as §2
Mus musculus [9] = assay: Antiestrogenic activity in immature Cox mouse assessed as reduction of uterine wet weight at 300 ug, po qd for 3 days in presence of 0.3 ug of estrone; format: functional; outline: as §2
Mus musculus [10] = assay: Antiestrogenic activity in immature Cox mouse assessed as reduction of uterine wet weight at 100 ug, po qd for 3 days in presence of 0.3 ug of estrone; format: functional; outline: as §2
Mus musculus [11] = assay: Antiestrogenic activity in immature Cox mouse assessed as reduction of uterine wet weight at 30 ug, po qd for 3 days in presence of 0.3 ug of estrone; format: functional; outline: as §2
Mus musculus [12] = assay: Antiestrogenic activity in immature Cox mouse assessed as reduction of uterine wet weight at 300 ug, sc qd for 3 days; format: functional
Mus musculus [13] = assay: Antiestrogenic activity in immature Cox mouse assessed as reduction of uterine wet weight at 100 ug, sc qd for 3 days; format: functional
Mus musculus [14] = assay: Antiestrogenic activity in immature Cox mouse assessed as reduction of uterine wet weight at 30 ug, sc qd for 3 days; format: functional
Mus musculus [15] = assay: Antiestrogenic activity in immature Cox mouse assessed as reduction of uterine wet weight at 10 ug, sc qd for 3 days; format: functional
Mus musculus [16] = assay: Antiestrogenic activity in immature Cox mouse assessed as reduction of uterine wet weight at 3 ug, sc qd for 3 days; format: functional
Mus musculus [17] = assay: Antiestrogenic activity in immature Cox mouse assessed as reduction of uterine wet weight at 1 ug, sc qd for 3 days; format: functional
Rattus norvegicus [18] = assay: Antiuterotropic activity in ovariectomized rat assessed as reduction of uterine weight at 3 ug, po qd for 7 days in presence of 17beta-estradiol (reference value: 268.7 +/- 10.3 mg); format: functional
Rattus norvegicus [19] = assay: Antiuterotropic activity in ovariectomized rat assessed as reduction of uterine weight at 5 ug, po qd for 7 days in presence of 17beta-estradiol (reference value: 268.7 +/- 10.3 mg); format: functional
Rattus norvegicus [20] = assay: Antiuterotropic activity in ovariectomized rat assessed as reduction of uterine weight at 10 ug, po qd for 7 days in presence of 17beta-estradiol (reference value: 268.7 +/- 10.3 mg); format: functional
Rattus norvegicus [21] = assay: Uterotropic activity in ovariectomized rat assessed as increase of uterine weight at 1 ug, sc qd for 7 days; format: functional, Uterus; conditions: in the assay text read “1 mg” for “1 ug”
Outline: (§3)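 Ovariectomized adult rats, five per group, treated daily for 7 days, orally or subcutaneously, with the agent in 0.1 mL corn oil. The value is the mean uterine weight in mg of the treated group minus that of the control group (eight animals). Significance was tested by Student's t test (p < 0.05).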

Rattus norvegicus [22] = assay: Uterotropic activity in ovariectomized rat assessed as increase of uterine weight at 0.1 ug, po qd for 7 days; format: functional, Uterus; conditions: in the assay text read “0.1 mg” for “0.1 ug”; outline: as §3
Rattus norvegicus [23] = assay: Uterotropic activity in ovariectomized rat assessed as increase of uterine weight at 0.5 ug, po qd for 7 days; format: functional, Uterus; conditions: in the assay text read “0.5 mg” for “0.5 ug”; outline: as §3
Rattus norvegicus [24] = assay: Uterotropic activity in ovariectomized rat assessed as increase of uterine weight at 1 ug, po qd for 7 days; format: functional, Uterus; conditions: in the assay text read “1 mg” for “1 ug”; outline: as §3
Rattus norvegicus [25] = assay: Postcoital antifertility activity in rat assessed as viable/resorbing fetuses at 5 ug, po qd for 11 days; format: functional, organism-based; outline: as §1
Rattus norvegicus [26] = assay: Postcoital antifertility activity in rat assessed as viable/resorbing fetuses at 5 ug, sc qd for 11 days; format: functional, organism-based; outline: as §1
Rattus norvegicus [27] = assay: Postcoital antifertility activity in rat assessed as viable/resorbing fetuses at 0.5 ug, po qd for 11 days; format: functional, organism-based; outline: as §1
Rattus norvegicus [28] = assay: Postcoital antifertility activity in rat assessed as viable/resorbing fetuses at 0.5 ug, sc qd for 11 days; format: functional, organism-based; outline: as §1

COc1ccc(C(=O)C2=C(c3ccc(OC)cc3)CCc3ccccc32)cc1
Activity (Rattus norvegicus [1]): inactive
Activity (Rattus norvegicus [2]; in the assay text read “at 1 mg” for “at 1 ug”): inactive

COc1ccc(C(=O)C2C(c3ccc(OC)cc3)=CCc3ccccc32)cc1 (configuration not stated)
Activity (Rattus norvegicus [1]): inactive
Activity (Rattus norvegicus [2]): inactive

COc1ccc(C2=C(C(=O)c3ccc(OCCN4CCCC4)cc3)c3ccccc3CC2)cc1.CS(=O)(=O)O [TRIOXIFENE MESYLATE]
inhibition (INH) (Mus musculus [3]): 44.1%
inhibition (INH) (Mus musculus [4]): 53.5%
inhibition (INH) (Mus musculus [5]): 25.9%
inhibition (INH) (Mus musculus [6]): 22.8%
inhibition (INH) (Mus musculus [7]): 12.7%
inhibition (INH) (Mus musculus [8]): 0%
inhibition (INH) (Mus musculus [9]): 52.3%
inhibition (INH) (Mus musculus [10]): 49.2%
inhibition (INH) (Mus musculus [11]): 31.1%
Activity (Mus musculus [12]): 19.1 mg
Activity (Mus musculus [13]): 24.2 mg
Activity (Mus musculus [14]): 21.2 mg
Activity (Mus musculus [15]): 34 mg
Activity (Mus musculus [16]): 28.8 mg
Activity (Mus musculus [17]): 8.6 mg
Activity (Rattus norvegicus [18]): 231.7 mg
Activity (Rattus norvegicus [19]): 222.3 mg
Activity (Rattus norvegicus [20]): 200.9 mg
Activity (Rattus norvegicus [21]): 66.8 mg
Activity (Rattus norvegicus [22]): 35 mg
Activity (Rattus norvegicus [23]): 54.9 mg
Activity (Rattus norvegicus [24]): 58.7 mg
Activity (Rattus norvegicus [25]): Active
Activity (Rattus norvegicus [26]): Active
Activity (Rattus norvegicus [1]): Active
Activity (Rattus norvegicus [2]): Active
Activity (Rattus norvegicus [27]): inactive
Activity (Rattus norvegicus [28]): inactive

Reference: ChEMBL document CHEMBL3243977, “Synthesis and antiestrogenic activity of [3,4-dihydro-2-(4-methoxyphenyl)-1-naphthalenyl][4-[2-(1-pyrrolidinyl)ethoxy]-phenyl]methanone, methanesulfonic acid salt” (J Med Chem, 1979)
